Experimental data: ChEMBL document CHEMBL5303300, “EUbOPEN Chemogenomics Library - Multiplex” (2023)
“And” between values parts separate entries of the source, which are not always exact repeats. Equal values may be shown once.

System: U2OS
Experiment: Multiplex assay against U2OS
Type: toxicity, cell-based
Conditions: human, number of replicates 2
How it was run: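 Values for tubulin, mitochondrial-mass and membrane-permeability phenotypes are per cents of cells with healthy nuclei. These cells were identified by CellPathfinder machine-learning gating of live cells that had been stained at seeding with Hoechst33342, BioTracker Green Microtubule Cytoskeleton Dye, MitoTracker Red and Annexin V Alexa Fluor 680 and imaged on a CQ1 microscope at 37°C and 5% CO2 after compound addition. The gating first set Hoechst high-intensity objects apart from normal cells, then split normal cells into healthy, pyknosed or fragmented nuclei, and pyknosed cells into mitotic or apoptotic.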

[1] = 12 h, 1 µM, compound concentration 1 uM
[2] = 12 h, 10 µM, compound concentration 10 uM
[3] = 24 h, 1 µM, compound concentration 1 uM
[4] = 24 h, 10 µM, compound concentration 10 uM
[5] = 48 h, 1 µM, compound concentration 1 uM
[6] = 48 h, 10 µM, compound concentration 10 uM

C[C@@H](OC[C@@]1(c2ccccc2)CC[C@]2(CCC(=O)N2)CN1)c1cc(C(F)(F)F)cc(C(F)(F)F)c1 [ROLAPITANT]
Population Apoptotic (%) [1]: 20% and 40%
Population Fragmented Nuclei (%) [1]: 11% and 3%
Population Healthy Nuclei (%) [1]: 73% and 86%
Population Hoechst High Intensity Objects (%) [1]: 0%
Population Membrane Permeable-Phenotype (%) [1]: 4% and 1%
Population Mitochondria Different-Phenotype (%) [1]: 0%
Population Mitotic Cells (%) [1]: 80% and 59%
Population Normal (%) [1]: 100%
Population Pyknosed Nuclei (%) [1]: 14% and 9%
Population Tubulin-Different-Phenotype (%) [1]: 76% and 86%
Population Apoptotic (%) [2]: 37% and 50%
Population Healthy Nuclei (%) [2]: 85% and 71%
Population Hoechst High Intensity Objects (%) [2]: 0%
Population Membrane Permeable-Phenotype (%) [2]: 1% and 5%
Population Mitochondria Different-Phenotype (%) [2]: 0% and 5%
Population Mitotic Cells (%) [2]: 62% and 50%
Population Normal (%) [2]: 99% and 100%
Population Pyknosed Nuclei (%) [2]: 8% and 7%
Population Tubulin-Different-Phenotype (%) [2]: 87% and 30%
Population Apoptotic (%) [3]: 100% and 52%
Population Fragmented Nuclei (%) [3]: 7% and 2%
Population Healthy Nuclei (%) [3]: 90% and 87%
Population Hoechst High Intensity Objects (%) [3]: 0%
Population Membrane Permeable-Phenotype (%) [3]: 0% and 1%
Population Mitochondria Different-Phenotype (%) [3]: 0% and 1%
Population Normal (%) [3]: 100%
Population Pyknosed Nuclei (%) [3]: 2% and 9%
Population Tubulin-Different-Phenotype (%) [3]: 77% and 90%
Population Apoptotic (%) [4]: 48% and 50%
Population Healthy Nuclei (%) [4]: 89% and 77%
Population Hoechst High Intensity Objects (%) [4]: 0%
Population Membrane Permeable-Phenotype (%) [4]: 0% and 3%
Population Mitochondria Different-Phenotype (%) [4]: 0% and 3%
Population Mitotic Cells (%) [4]: 51% and 50%
Population Normal (%) [4]: 99% and 100%
Population Pyknosed Nuclei (%) [4]: 7% and 5%
Population Tubulin-Different-Phenotype (%) [4]: 91% and 35%
Population Apoptotic (%) [5]: 40% and 48%
Population Fragmented Nuclei (%) [5]: 5% and 1%
Population Healthy Nuclei (%) [5]: 87% and 92%
Population Hoechst High Intensity Objects (%) [5]: 0%
Population Membrane Permeable-Phenotype (%) [5]: 1%
Population Mitochondria Different-Phenotype (%) [5]: 0%
Population Mitotic Cells (%) [5]: 60% and 51%
Population Normal (%) [5]: 100% and 99%
Population Pyknosed Nuclei (%) [5]: 6% and 5%
Population Tubulin-Different-Phenotype (%) [5]: 87% and 91%
Population Apoptotic (%) [6]: 48% and 28%
Population Fragmented Nuclei (%) [6]: 2% and 7%
Population Healthy Nuclei (%) [6]: 90% and 78%
Population Hoechst High Intensity Objects (%) [6]: 0%
Population Membrane Permeable-Phenotype (%) [6]: 0% and 4%
Population Mitochondria Different-Phenotype (%) [6]: 0% and 4%
Population Mitotic Cells (%) [6]: 51% and 71%
Population Normal (%) [6]: 100%
Population Pyknosed Nuclei (%) [6]: 6% and 13%

CN(C)CCN(Cc1ccc(-c2ccc(CNCCc3ccccc3)cc2)cc1)C(=O)CCC1CCCC1.Cl.Cl
Population Apoptotic (%) [1]: 77% and 66%
Population Fragmented Nuclei (%) [1]: 17% and 9%
Population Healthy Nuclei (%) [1]: 55% and 78%
Population Hoechst High Intensity Objects (%) [1]: 0%
Population Membrane Permeable-Phenotype (%) [1]: 0% and 6%
Population Mitochondria Different-Phenotype (%) [1]: 36% and 27%
Population Mitotic Cells (%) [1]: 22% and 33%
Population Normal (%) [1]: 100%
Population Pyknosed Nuclei (%) [1]: 26% and 11%
Population Tubulin-Different-Phenotype (%) [1]: 42% and 43%
Population Apoptotic (%) [2]: 100% and 99%
Population Fragmented Nuclei (%) [2]: 7% and 5%
Population Healthy Nuclei (%) [2]: 11% and 13%
Population Hoechst High Intensity Objects (%) [2]: 0% and 2%
Population Membrane Permeable-Phenotype (%) [2]: 100%
Population Mitochondria Different-Phenotype (%) [2]: 100% and 88%
Population Mitotic Cells (%) [2]: 0%
Population Normal (%) [2]: 100% and 97%
Population Pyknosed Nuclei (%) [2]: 80% and 81%
Population Tubulin-Different-Phenotype (%) [2]: 100% and 88%
Population Apoptotic (%) [3]: 78% and 64%
Population Fragmented Nuclei (%) [3]: 10% and 23%
Population Healthy Nuclei (%) [3]: 73% and 44%
Population Hoechst High Intensity Objects (%) [3]: 0%
Population Membrane Permeable-Phenotype (%) [3]: 7% and 5%
Population Mitochondria Different-Phenotype (%) [3]: 39% and 57%
Population Mitotic Cells (%) [3]: 21% and 35%
Population Normal (%) [3]: 100%
Population Pyknosed Nuclei (%) [3]: 16% and 32%
Population Tubulin-Different-Phenotype (%) [3]: 44% and 36%
Population Apoptotic (%) [4]: 100% and 96%
Population Healthy Nuclei (%) [4]: 3% and 6%
Population Hoechst High Intensity Objects (%) [4]: 0% and 3%
Population Membrane Permeable-Phenotype (%) [4]: 100%
Population Mitochondria Different-Phenotype (%) [4]: 100% and 88%
Population Mitotic Cells (%) [4]: 0% and 3%
Population Normal (%) [4]: 100% and 96%
Population Pyknosed Nuclei (%) [4]: 76% and 87%
Population Tubulin-Different-Phenotype (%) [4]: 100% and 88%
Population Apoptotic (%) [5]: 80% and 83%
Population Fragmented Nuclei (%) [5]: 26% and 10%
Population Healthy Nuclei (%) [5]: 34% and 70%
Population Hoechst High Intensity Objects (%) [5]: 0%
Population Mitotic Cells (%) [5]: 20% and 16%
Population Normal (%) [5]: 100%
Population Pyknosed Nuclei (%) [5]: 40% and 18%
Population Tubulin-Different-Phenotype (%) [5]: 58% and 62%
Population Apoptotic (%) [6]: 93% and 97%
Population Fragmented Nuclei (%) [6]: 8% and 14%
Population Hoechst High Intensity Objects (%) [6]: 0% and 1%
Population Membrane Permeable-Phenotype (%) [6]: 100%
Population Mitochondria Different-Phenotype (%) [6]: 100%
Population Mitotic Cells (%) [6]: 6% and 2%
Population Normal (%) [6]: 100% and 98%
Population Pyknosed Nuclei (%) [6]: 66% and 80%
Population Tubulin-Different-Phenotype (%) [6]: 100%

COCCN1CCN(CCn2ccc(Nc3ncc4c(n3)-c3c(nn(C)c3-c3ccccc3)C[C@H]4C)n2)CC1
Population Apoptotic (%) [1]: 40% and 50%
Population Healthy Nuclei (%) [1]: 84% and 72%
Population Hoechst High Intensity Objects (%) [1]: 0%
Population Membrane Permeable-Phenotype (%) [1]: 1% and 5%
Population Mitochondria Different-Phenotype (%) [1]: 0%
Population Mitotic Cells (%) [1]: 59% and 50%
Population Normal (%) [1]: 100%
Population Pyknosed Nuclei (%) [1]: 11% and 7%
Population Tubulin-Different-Phenotype (%) [1]: 82% and 40%
Population Apoptotic (%) [2]: 46% and 63%
Population Fragmented Nuclei (%) [2]: 8% and 4%
Population Healthy Nuclei (%) [2]: 61% and 79%
Population Hoechst High Intensity Objects (%) [2]: 0%
Population Membrane Permeable-Phenotype (%) [2]: 6% and 7%
Population Mitochondria Different-Phenotype (%) [2]: 6% and 8%
Population Mitotic Cells (%) [2]: 53% and 36%
Population Normal (%) [2]: 100% and 99%
Population Pyknosed Nuclei (%) [2]: 30% and 16%
Population Tubulin-Different-Phenotype (%) [2]: 20% and 35%
Population Apoptotic (%) [3]: 58% and 83%
Population Fragmented Nuclei (%) [3]: 2% and 10%
Population Healthy Nuclei (%) [3]: 86% and 81%
Population Hoechst High Intensity Objects (%) [3]: 0%
Population Membrane Permeable-Phenotype (%) [3]: 0% and 7%
Population Mitochondria Different-Phenotype (%) [3]: 0% and 1%
Population Mitotic Cells (%) [3]: 41% and 16%
Population Normal (%) [3]: 100%
Population Pyknosed Nuclei (%) [3]: 11% and 8%
Population Tubulin-Different-Phenotype (%) [3]: 83% and 47%
Population Apoptotic (%) [4]: 86% and 70%
Population Fragmented Nuclei (%) [4]: 12% and 4%
Population Healthy Nuclei (%) [4]: 63% and 78%
Population Hoechst High Intensity Objects (%) [4]: 0%
Population Membrane Permeable-Phenotype (%) [4]: 5% and 4%
Population Mitochondria Different-Phenotype (%) [4]: 5% and 12%
Population Mitotic Cells (%) [4]: 13% and 29%
Population Normal (%) [4]: 100%
Population Pyknosed Nuclei (%) [4]: 23% and 16%
Population Tubulin-Different-Phenotype (%) [4]: 40% and 37%
Population Apoptotic (%) [5]: 58% and 45%
Population Fragmented Nuclei (%) [5]: 10% and 1%
Population Healthy Nuclei (%) [5]: 68% and 89%
Population Hoechst High Intensity Objects (%) [5]: 0%
Population Membrane Permeable-Phenotype (%) [5]: 9% and 1%
Population Mitochondria Different-Phenotype (%) [5]: 0%
Population Mitotic Cells (%) [5]: 41% and 54%
Population Normal (%) [5]: 100%
Population Pyknosed Nuclei (%) [5]: 21% and 8%
Population Tubulin-Different-Phenotype (%) [5]: 54% and 80%
Population Apoptotic (%) [6]: 88% and 91%
Population Fragmented Nuclei (%) [6]: 12% and 6%
Population Healthy Nuclei (%) [6]: 70% and 78%
Population Hoechst High Intensity Objects (%) [6]: 0%
Population Membrane Permeable-Phenotype (%) [6]: 10%
Population Mitochondria Different-Phenotype (%) [6]: 2% and 9%
Population Mitotic Cells (%) [6]: 11% and 8%
Population Normal (%) [6]: 100% and 99%
Population Pyknosed Nuclei (%) [6]: 16% and 14%
Population Tubulin-Different-Phenotype (%) [6]: 38% and 34%

CCn1ccc(Nc2ncc3c(n2)-c2c(nn(C)c2-c2ccc(-c4cnn(C)c4)cc2Cl)CC3)n1
Population Apoptotic (%) [1]: 62% and 57%
Population Fragmented Nuclei (%) [1]: 5% and 15%
Population Healthy Nuclei (%) [1]: 83% and 63%
Population Hoechst High Intensity Objects (%) [1]: 0%
Population Mitochondria Different-Phenotype (%) [1]: 1% and 9%
Population Mitotic Cells (%) [1]: 37% and 42%
Population Normal (%) [1]: 100%
Population Pyknosed Nuclei (%) [1]: 11% and 21%
Population Tubulin-Different-Phenotype (%) [1]: 78% and 47%
Population Apoptotic (%) [2]: 62% and 66%
Population Fragmented Nuclei (%) [2]: 3% and 4%
Population Healthy Nuclei (%) [2]: 71% and 83%
Population Hoechst High Intensity Objects (%) [2]: 0%
Population Membrane Permeable-Phenotype (%) [2]: 13% and 4%
Population Mitochondria Different-Phenotype (%) [2]: 8% and 4%
Population Mitotic Cells (%) [2]: 37% and 33%
Population Normal (%) [2]: 100%
Population Pyknosed Nuclei (%) [2]: 25% and 11%
Population Tubulin-Different-Phenotype (%) [2]: 39% and 29%
Population Apoptotic (%) [3]: 70% and 62%
Population Healthy Nuclei (%) [3]: 85% and 64%
Population Hoechst High Intensity Objects (%) [3]: 0%
Population Mitochondria Different-Phenotype (%) [3]: 1% and 6%
Population Mitotic Cells (%) [3]: 29% and 37%
Population Normal (%) [3]: 99% and 100%
Population Pyknosed Nuclei (%) [3]: 9% and 17%
Population Tubulin-Different-Phenotype (%) [3]: 76% and 37%
Population Apoptotic (%) [4]: 83% and 63%
Population Fragmented Nuclei (%) [4]: 8% and 5%
Population Healthy Nuclei (%) [4]: 75% and 82%
Population Hoechst High Intensity Objects (%) [4]: 0%
Population Membrane Permeable-Phenotype (%) [4]: 7% and 2%
Population Mitochondria Different-Phenotype (%) [4]: 18% and 6%
Population Mitotic Cells (%) [4]: 16% and 36%
Population Normal (%) [4]: 100%
Population Pyknosed Nuclei (%) [4]: 16% and 11%
Population Tubulin-Different-Phenotype (%) [4]: 44% and 29%
Population Apoptotic (%) [5]: 63% and 100%
Population Healthy Nuclei (%) [5]: 89% and 77%
Population Hoechst High Intensity Objects (%) [5]: 0%
Population Membrane Permeable-Phenotype (%) [5]: 1% and 8%
Population Mitochondria Different-Phenotype (%) [5]: 0% and 4%
Population Normal (%) [5]: 100%
Population Pyknosed Nuclei (%) [5]: 7% and 9%
Population Tubulin-Different-Phenotype (%) [5]: 81% and 40%
Population Apoptotic (%) [6]: 68% and 75%
Population Fragmented Nuclei (%) [6]: 8% and 3%
Population Healthy Nuclei (%) [6]: 55% and 80%
Population Hoechst High Intensity Objects (%) [6]: 0%
Population Membrane Permeable-Phenotype (%) [6]: 4% and 3%
Population Mitochondria Different-Phenotype (%) [6]: 12% and 4%
Population Mitotic Cells (%) [6]: 31% and 25%
Population Normal (%) [6]: 100% and 99%
Population Pyknosed Nuclei (%) [6]: 35% and 16%
Population Tubulin-Different-Phenotype (%) [6]: 44% and 35%
